From article PMC6076386 (Biochemistry, 2017)
Entries after “also recorded” stand apart in the source; their conditions may differ.

Assays:
[1] = tested on: thrombin ABE I region 65–84; details: cited from earlier work
PAR3 (Homo sapiens) = PAR3 (Homo sapiens) (UniProt O00254); test: fluorescence titration; details: cited from earlier work
[2] = biological target: Wild Type PPACK-IIa (human plasma thrombin), ABE I (Homo sapiens, UniProt P00734); test: 2D 1H-15N HSQC NMR titration, wild-type PPACK-thrombin; format: binding; details: native PAR3 sequence, 15N-D54 and 15N-F47, PPACK-IIa; pH 6.5, 25 °C
Procedure, shortened: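 Human plasma thrombin blocked with PPACK (4:1 inhibitor:enzyme, 37 °C, 30 min), buffer-exchanged into 25 mM H₃PO₄, 150 mM NaCl, 0.2 mM EDTA, 10% D₂O, pH 6.5, 25 °C. ¹⁵N-labeled PAR3(44–56) held at 50 μM while thrombin (starting 210 μM) was serially diluted, spanning 4:1 to 0.1:1 ratios. Chemical-shift changes were fitted with a ligand-normalized quadratic for K_D. At least triplicate; Monte-Carlo errors assumed 10% dilution error.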

thrombin ABE I = details: cited from earlier work

Substance | HDX-MS binding region [1] | Kd (PAR3 (Homo sapiens)) | binding affinity by 15N-HSQC NMR titration [2] | binding by X-ray crystallography (thrombin ABE I)
hirudin [reference compound] | both bind to the thrombin ABE I region 65–84 | – | – | –
Thrombin (from UniProt P00734) | – | 2 µM | – | –
PAR3 (^44Q N T ^15F E E F P L S ^15D I E[56]) [PAR3 (44–56)] | both bind to the thrombin ABE I region 65–84 | – | binding affinities could not be determined; also recorded: bound too tightly to thrombin | confirmed to bind in a specific manner to thrombin ABE I
